Results reported in ChEMBL document CHEMBL1268976, “Stereocontrolled facile synthesis and antimicrobial activity of oximes and oxime ethers of diversely substituted bispidines” (2010).
Converted amounts (≈) assume the structure as drawn.

Assays:
Assay type in all cases: functional
Aspergillus niger = test: Antifungal activity against Aspergillus niger by broth microdilution method
Procedure, shortened: (§1)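 Fungal panel of Candida albicans, Candida parapsilosis, Aspergillus niger and Cryptococcus neoformans, tested in vitro by standard NCCLS broth microdilution. The yeast susceptibility reference cited is M27-A.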

Bacillus subtilis = test: Antibacterial activity against Bacillus subtilis by broth microdilution method
Procedure, shortened: (§2)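 In vitro broth microdilution following the NCCLS standard for bacteria (M7-A5). The test panel was Bacillus subtilis, Staphylococcus aureus, Klebsiella pneumoniae and Pseudomonas aeruginosa.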

Klebsiella pneumoniae = test: Antibacterial activity against Klebsiella pneumoniae by broth microdilution method; procedure, shortened: as §2
Pseudomonas aeruginosa = test: Antibacterial activity against Pseudomonas aeruginosa by broth microdilution method; procedure, shortened: as §2
Candida albicans = test: Antifungal activity against Candida albicans by broth microdilution method; procedure, shortened: as §1
Candida parapsilosis = test: Antifungal activity against Candida parapsilosis by broth microdilution method; conditions: Lodderomyces parapsilosis; procedure, shortened: as §1
Cryptococcus neoformans = test: Antimicrobial activity against Cryptococcus neoformans by broth microdilution method; procedure, shortened: as §1
Staphylococcus aureus = test: Antibacterial activity against Staphylococcus aureus by broth microdilution method; procedure, shortened: as §2

| SMILES | MIC90 (Aspergillus niger) [µg/mL] | MIC90 (Bacillus subtilis) [µg/mL] | MIC90 (Klebsiella pneumoniae) [µg/mL] | MIC90 (Pseudomonas aeruginosa) [µg/mL] | MIC90 (Candida albicans) [µg/mL] | MIC90 (Candida parapsilosis) [µg/mL] | MIC90 (Cryptococcus neoformans) [µg/mL] | MIC90 (Staphylococcus aureus) [µg/mL] |
| --- | --- | --- | --- | --- | --- | --- | --- | --- |
| ON=C1C2C(c3ccc(Br)cc3)NC(c3ccc(Br)cc3)C1C(c1ccc(Br)cc1)NC2c1ccc(Br)cc1 (centres undefined) | > 128 | 64 (≈ 82.6 µM) | 128 (≈ 165 µM) | > 128 | > 128 | 32 (≈ 41.3 µM) | > 128 | > 128 |
| CCOc1ccccc1C1NC(c2ccccc2OCC)C2C(=NOC)C1C(c1ccccc1OCC)NC2c1ccccc1OCC (centres undefined) | 16 (≈ 24.6 µM) | > 128 | > 128 | 32 (≈ 49.2 µM) | > 128 | 64 (≈ 98.5 µM) | 16 (≈ 24.6 µM) | > 128 |
| CON=C1C2C(c3ccccc3Br)NC(c3ccccc3Br)C1C(c1ccccc1Br)NC2c1ccccc1Br (centres undefined) | > 128 | > 128 | > 128 | > 128 | > 128 | 64 (≈ 81.1 µM) | > 128 | > 128 |
| CCOc1ccccc1C1NC(c2ccccc2OCC)C2C(=NO)C1C(c1ccccc1OCC)NC2c1ccccc1OCC (centres undefined) | 32 (≈ 50.3 µM) | > 128 | 64 (≈ 101 µM) | 32 (≈ 50.3 µM) | > 128 | > 128 | 64 (≈ 101 µM) | > 128 |
| C=CCOc1ccc(C2NC(c3ccc(OCC=C)cc3)C3C(=NOC)C2C(c2ccc(OCC=C)cc2)NC3c2ccc(OCC=C)cc2)cc1 (centres undefined) | 64 (≈ 91.7 µM) | 64 (≈ 91.7 µM) | 16 (≈ 22.9 µM) | 64 (≈ 91.7 µM) | > 128 | 32 (≈ 45.9 µM) | > 128 | > 128 |
| CON=C1C2C(c3ccccc3)NC(c3ccccc3)C1C(c1ccccc1)NC2c1ccccc1 (centres undefined) | > 128 | > 128 | > 128 | 128 (≈ 270 µM) | 128 (≈ 270 µM) | > 128 | > 128 | > 128 |
| CON=C1C2C(c3cccc(Oc4ccccc4)c3)NC(c3cccc(Oc4ccccc4)c3)C1C(c1cccc(Oc3ccccc3)c1)NC2c1cccc(Oc2ccccc2)c1 (centres undefined) | 128 (≈ 152 µM) | > 128 | > 128 | > 128 | 64 (≈ 76 µM) | 128 (≈ 152 µM) | > 128 | > 128 |
| CSc1ccc(C2NC(c3ccc(SC)cc3)C3C(=NO)C2C(c2ccc(SC)cc2)NC3c2ccc(SC)cc2)cc1 (centres undefined) | 16 (≈ 24.8 µM) | > 128 | 32 (≈ 49.7 µM) | 16 (≈ 24.8 µM) | 32 (≈ 49.7 µM) | 32 (≈ 49.7 µM) | 32 (≈ 49.7 µM) | > 128 |
| COc1ccc(C2NC(c3ccc(OC)cc3)C3C(=NO)C2C(c2ccc(OC)cc2)NC3c2ccc(OC)cc2)cc1 (centres undefined) | 16 (≈ 27.6 µM) | > 128 | 64 (≈ 110 µM) | 16 (≈ 27.6 µM) | > 128 | 64 (≈ 110 µM) | 64 (≈ 110 µM) | 64 (≈ 110 µM) |
| ON=C1C2C(c3ccccc3F)NC(c3ccccc3F)C1C(c1ccccc1F)NC2c1ccccc1F (centres undefined) | 4 (≈ 7.53 µM) | 64 (≈ 120 µM) | 32 (≈ 60.2 µM) | 16 (≈ 30.1 µM) | 32 (≈ 60.2 µM) | 64 (≈ 120 µM) | > 128 | > 128 |
| CCc1ccc(C2NC(c3ccc(CC)cc3)C3C(=NOC)C2C(c2ccc(CC)cc2)NC3c2ccc(CC)cc2)cc1 (centres undefined) | > 128 | > 128 | 64 (≈ 109 µM) | 32 (≈ 54.6 µM) | 128 (≈ 218 µM) | 32 (≈ 54.6 µM) | > 128 | > 128 |
| CON=C1C2C(c3ccccc3F)NC(c3ccccc3F)C1C(c1ccccc1F)NC2c1ccccc1F (centres undefined) | 4 (≈ 7.33 µM) | 32 (≈ 58.7 µM) | 16 (≈ 29.3 µM) | 4 (≈ 7.33 µM) | 8 (≈ 14.7 µM) | 64 (≈ 117 µM) | > 128 | 64 (≈ 117 µM) |
| CCOc1ccc(C2NC(c3ccc(OCC)cc3)C3C(=NOC)C2C(c2ccc(OCC)cc2)NC3c2ccc(OCC)cc2)cc1 (centres undefined) | 8 (≈ 12.3 µM) | > 128 | 32 (≈ 49.2 µM) | 32 (≈ 49.2 µM) | > 128 | 128 (≈ 197 µM) | 16 (≈ 24.6 µM) | > 128 |
| CCCOc1ccc(C2NC(c3ccc(OCCC)cc3)C3C(=NO)C2C(c2ccc(OCCC)cc2)NC3c2ccc(OCCC)cc2)cc1 (centres undefined) | 32 (≈ 46.2 µM) | > 128 | 64 (≈ 92.5 µM) | 64 (≈ 92.5 µM) | > 128 | > 128 | 32 (≈ 46.2 µM) | > 128 |
| ON=C1C2C(c3ccccc3)NC(c3ccccc3)C1C(c1ccccc1)NC2c1ccccc1 (centres undefined) | > 128 | > 128 | > 128 | > 128 | > 128 | > 128 | > 128 | > 128 |
| CON=C1C2C(c3cccc(OC)c3)NC(c3cccc(OC)c3)C1C(c1cccc(OC)c1)NC2c1cccc(OC)c1 (centres undefined) | 16 (≈ 26.9 µM) | > 128 | > 128 | 64 (≈ 108 µM) | 128 (≈ 216 µM) | > 128 | 128 (≈ 216 µM) | 128 (≈ 216 µM) |
| CCCCOc1ccc(C2NC(c3ccc(OCCCC)cc3)C3C(=NO)C2C(c2ccc(OCCCC)cc2)NC3c2ccc(OCCCC)cc2)cc1 (centres undefined) | 32 (≈ 42.8 µM) | > 128 | 64 (≈ 85.6 µM) | 64 (≈ 85.6 µM) | > 128 | > 128 | 32 (≈ 42.8 µM) | > 128 |
| CON=C1C2C(c3cccc(Br)c3)NC(c3cccc(Br)c3)C1C(c1cccc(Br)c1)NC2c1cccc(Br)c1 (centres undefined) | > 128 | > 128 | > 128 | > 128 | > 128 | > 128 | > 128 | > 128 |
| ON=C1C2C(c3cccc(Br)c3)NC(c3cccc(Br)c3)C1C(c1cccc(Br)c1)NC2c1cccc(Br)c1 (centres undefined) | > 128 | > 128 | > 128 | > 128 | > 128 | > 128 | > 128 | > 128 |
| ON=C1C2C(c3ccccc3Br)NC(c3ccccc3Br)C1C(c1ccccc1Br)NC2c1ccccc1Br (centres undefined) | > 128 | > 128 | > 128 | > 128 | > 128 | > 128 | > 128 | > 128 |
| ON=C1C2C(c3cccc(Cl)c3)NC(c3cccc(Cl)c3)C1C(c1cccc(Cl)c1)NC2c1cccc(Cl)c1 (centres undefined) | 64 (≈ 107 µM) | > 128 | > 128 | 64 (≈ 107 µM) | > 128 | > 128 | > 128 | > 128 |
| Cc1ccccc1C1NC(c2ccccc2C)C2C(=NO)C1C(c1ccccc1C)NC2c1ccccc1C (centres undefined) | 64 (≈ 124 µM) | > 128 | > 128 | 32 (≈ 62.1 µM) | 64 (≈ 124 µM) | 8 (≈ 15.5 µM) | > 128 | 128 (≈ 248 µM) |
| CON=C1C2C(c3ccccc3Cl)NC(c3ccccc3Cl)C1C(c1ccccc1Cl)NC2c1ccccc1Cl (centres undefined) | 2 (≈ 3.27 µM) | > 128 | 4 (≈ 6.54 µM) | 16 (≈ 26.2 µM) | 16 (≈ 26.2 µM) | > 128 | 16 (≈ 26.2 µM) | 16 (≈ 26.2 µM) |
